Reference: ChEMBL document CHEMBL5260806, “Hydrogen peroxide activated quinone methide precursors with enhanced DNA cross-linking capability and cytotoxicity towards cancer cells” (Eur J Med Chem, 2017)
Activity calls are given as the source filed them. The rule behind the calls is not given here.

Assays:
[1] = tested on: DNA; assay: Induction of [32P]-labeled 49-mer oligonucleotide duplex DNA 25 (unknown origin) interstrand cross-linking at 2 mM for 24 hrs without H2O2 by PAGE; format: functional
[2] = tested on: DNA; assay: Induction of [32P]-labeled 49-mer oligonucleotide duplex DNA 25 (unknown origin) interstrand cross-linking assessed as increase in cross linking with increase of pH from 2 to 9 at 2 mM for 24 hrs in presence of H2O2 by PAGE analysis; format: functional
[3] = tested on: DNA; assay: Induction of [32P]-labeled 49-mer oligonucleotide duplex DNA 25 (unknown origin) interstrand cross-linking at 2 mM for 48 hrs in presence of 2mM H2O2 by PAGE; format: functional
[4] = tested on: UO-31; assay: Anticancer activity against human UO-31 cells assessed inhibition of cell growth after 48 hrs by CellTiter-Glo luminescent assay; format: functional, cell-based; details: UO-31, 48 h
In short: (§1)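 Renal lines grown in RPMI 1640 with 5% FBS and 2 mM L-glutamine, seeded into 384-well plates at 5,000–10,000 cells/well, held 2–3 h at 37 °C, 5% CO2. DMSO stocks (20 mM) serially halved ten times and added at 1:100. Cells exposed 48 h at 37 °C; CellTiter-Glo added, 10 min at room temperature, luminescence read.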

[5] = tested on: A498; assay: Anticancer activity against human A498 cells assessed inhibition of cell growth after 48 hrs by CellTiter-Glo luminescent assay; format: functional, cell-based; details: A498, 48 h
In short: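 Human tumour cells kept in RPMI 1640 with 5% FBS and 2 mM L-glutamine, seeded at 5,000–10,000 cells/well and left 2–3 h at 37°C, 5% CO2. Drugs taken from 20 mM DMSO stocks, serially halved ten times in DMSO, then added at 1:100 dilution. Cells exposed for 48 h at 37°C. Viability read by CellTiter-Glo luminescence after 10 min at room temperature.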

[6] = tested on: SN12C; assay: Anticancer activity against human SN12C cells assessed inhibition of cell growth after 48 hrs by CellTiter-Glo luminescent assay; format: functional, cell-based; in short: as §1
[7] = tested on: 786-0; assay: Anticancer activity against human 786-0 cells assessed inhibition of cell growth after 48 hrs by CellTiter-Glo luminescent assay; format: functional, cell-based; details: 786-0, 48 h
In short: (§2)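 Renal lines grown in RPMI 1640 with 5% FBS and 2 mM L-glutamine, plated at 5,000–10,000 cells/well in 384-well plates and held 2–3 h at 37 °C, 5% CO2. Compounds were made as 20 mM DMSO stocks, given as ten 2-fold serial dilutions diluted 1:100 into cells, and incubated 48 h. Read-out was CellTiter-Glo luminescence after 10 min at room temperature.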

[8] = tested on: TK-10; assay: Anticancer activity against human TK-10 cells assessed inhibition of cell growth after 48 hrs by CellTiter-Glo luminescent assay; format: functional, cell-based; details: TK-10, 48 h; in short: as §1
[9] = tested on: ACHN; assay: Anticancer activity against human ACHN cells assessed inhibition of cell growth after 48 hrs by CellTiter-Glo luminescent assay; format: functional, cell-based; in short: as §2
[10] = Anticancer activity against human CLL cells assessed as reduction in cell viability incubated for 24 hrs by Annexin/PI staining based fluorescence assay; format: functional
In short: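 CLL lymphocytes were taken from patients' peripheral blood (n=3) by Ficoll-Hypaque, suspended in 10% autologous plasma in RPMI, and exposed to 1, 5, 10, 20, 50 and 100 µM. Viability was measured by annexin V/propidium iodide binding. IC50 comes from one representative patient.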

[11] = Toxicity in healthy human lymphocytes assessed as reduction in cell viability at 10 uM after 24 hrs by Annexin/PI staining based fluorescence assay; details: lymphocyte
In short: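 Normal donor lymphocytes (n=2) isolated from peripheral blood by Ficoll-hypaque, in RPMI with 10% autologous plasma. Exposed to 10 µM for 24 h; % viable cells by annexin/PI binding.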

[12] = tested on: DNA; assay: Potentiation of H2O2 induced [32P]-labeled 49-mer oligonucleotide duplex DNA 25 (unknown origin) interstrand cross-linking at pH 8 in phosphate buffer solution assessed as rate constant and measured for 24 hrs by PAGE analysis; format: functional
[13] = tested on: MDA-MB-468; assay: Anticancer activity against human MDA-MB-468 cells assessed inhibition of cell growth after 48 hrs by CellTiter-Glo luminescent assay; format: functional, cell-based; details: MDA-MB-468, 48 h
In short: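 Cells grown in RPMI 1640 with 5% fetal bovine serum and 2 mM L-glutamine, seeded at 5,000–10,000 cells/well in 384-well plates, preincubated 2–3 h at 37°C, 5% CO2. DMSO stocks (20 mM) serially diluted 2-fold ten times, then added at 1:100. Exposure 48 h at 37°C. Viability read by CellTiter-Glo luminescence after 10 min at room temperature; IC50 derived.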

[14] = tested on: CLL cell; assay: Induction of DNA damage in chronic lymphocytic leukemia patient lymphocytes assessed as gamma-H2Ax phosphorylation at Ser139 residue at 10 uM after 24 hrs by FITC-staining based flow cytometry; format: functional; details: Homo sapiens
In short: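 Patient CLL lymphocytes, Ficoll-hypaque isolated, in RPMI with 10% autologous plasma, untreated or exposed to 10 µM for 24 h. Cells washed in PBS, fixed in ice-cold 70% ethanol and held at −20 °C. Then permeabilised, stained with FITC anti-H2AX Ser139 antibody and read by flow cytometry.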

[15] = tested on: CLL cell; assay: Induction of DNA damage in chronic lymphocytic leukemia patient lymphocytes assessed as apoptosis rate at 10 uM after 24 hrs by annexin/PI staining based flow cytometry; format: functional; details: Homo sapiens
[16] = tested on: CAKI-1; assay: Anticancer activity against human CAKI-1 cells assessed inhibition of cell growth after 48 hrs by CellTiter-Glo luminescent assay; format: functional, cell-based; details: CAKI-1, 48 h; in short: as §2

| IC50 [13] [µM] | Structure (SMILES) | Activity [1] [%] | Activity [2] | Activity [3] [%] | IC50 [4] [µM] | IC50 [5] [µM] | IC50 [6] [µM] | IC50 [7] [µM] | IC50 [8] [µM] | IC50 [9] [µM] | IC50 [10] [µM] | Activity [11] | Ka [12] [s⁻¹] | Activity [14] | Activity [15] | IC50 [16] [µM] |
| --- | --- | --- | --- | --- | --- | --- | --- | --- | --- | --- | --- | --- | --- | --- | --- | --- |
| – | COc1c(CBr)c(B2OC(C)(C)C(C)(C)O2)c(CBr)c(OC)c1OC | 0 | inactive | 0 | – | – | – | – | – | – | – | – | – | – | – | – |
| – | COc1cc(COC(C)=O)c(B2OC(C)(C)C(C)(C)O2)c(COC(C)=O)c1 | 0 | – | 26 | – | – | – | – | – | – | – | – | – | – | – | – |
| – | N[C@@H](Cc1ccc(N(CCCl)CCCl)cc1)C(=O)O [MELPHALAN] | – | – | – | 42.9 | 135 | 71 | 19.2 | 54.5 | 52.1 | 76.9 | – | – | – | – | – |
| – | O=C(O)CCCc1ccc(N(CCCl)CCCl)cc1 [CHLORAMBUCIL] | – | – | – | 40.7 | 280 | 135 | 55.5 | – | 133 | 98 | – | – | – | – | – |
| – | CC(=O)OCc1cccc(COC(C)=O)c1B1OC(C)(C)C(C)(C)O1 | 0 | – | 20 | – | – | – | – | – | – | – | – | – | – | – | – |
| 12 | CC1(C)OB(c2c(CBr)cccc2CBr)OC1(C)C | 0 | – | 22 | 25.3 | 33.3 | 27 | 20.3 | 21.4 | 26.9 | 48.3 | Non-Toxic | 8.8e-05 | Active | Active | – |
| 11 | CC1(C)OB(c2c(CBr)cc(O)cc2CBr)OC1(C)C | 0 | – | 50 | 19.5 | – | 24.4 | 27.8 | 35.4 | 35.7 | 20.8 | Non-Toxic | 0.000201 | Active | Active | 38.3 |
| – | CC(=O)OCc1cc(O)cc(COC(C)=O)c1B1OC(C)(C)C(C)(C)O1 | 0 | – | 32 | – | – | – | – | – | – | – | – | – | – | – | – |
| – | COc1cc(OC)c(CBr)c(B2OC(C)(C)C(C)(C)O2)c1CBr | – | – | 20 | – | – | – | – | – | – | – | – | – | – | – | – |
